We go through 4 molecules from ChEMBL document CHEMBL1140914, “Synthesis and in vitro and in vivo evaluation of 18F-labeled positron emission tomography (PET) ligands for imaging the vesicular acetylcholine transporter” (J Med Chem, 2009).

The target of experiment [1] is T1, Vesicular acetylcholine transporter (Homo sapiens, UniProt Q16572).
T1 sequence (Q16572 whole entry): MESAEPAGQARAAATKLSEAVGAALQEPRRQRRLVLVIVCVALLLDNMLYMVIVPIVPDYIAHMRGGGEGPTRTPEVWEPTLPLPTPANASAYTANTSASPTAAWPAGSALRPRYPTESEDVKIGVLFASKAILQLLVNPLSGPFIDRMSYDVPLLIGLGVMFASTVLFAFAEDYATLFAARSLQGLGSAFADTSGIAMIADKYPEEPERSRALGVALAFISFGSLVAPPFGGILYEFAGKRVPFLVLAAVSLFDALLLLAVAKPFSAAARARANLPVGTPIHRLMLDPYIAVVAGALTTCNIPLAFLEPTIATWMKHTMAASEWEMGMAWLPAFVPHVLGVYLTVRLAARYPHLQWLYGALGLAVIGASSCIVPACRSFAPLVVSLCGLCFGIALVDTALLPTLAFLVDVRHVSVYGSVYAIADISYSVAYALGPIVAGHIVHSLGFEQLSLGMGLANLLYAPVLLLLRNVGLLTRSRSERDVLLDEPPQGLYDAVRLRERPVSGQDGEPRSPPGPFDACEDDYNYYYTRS
Kind of experiment: Displacement of [3H]vesamicol from human vesicular acetylcholine transporter expressed in rat PC12 cells by liquid scintillation spectrometry. The experiment is classed as cell-based, PC-12.

In experiment [2] the target is Sigma non-opioid intracellular receptor 1 (Cavia porcellus, UniProt Q60492). Kind of experiment: Displacement of [3H](+)-pentazocine from sigma1 receptor in guinea pig brain membrane by liquid scintillation counting. The experiment is classed as cell membranes.
Sequence of Sigma non-opioid intracellular receptor 1 (Q60492 whole entry): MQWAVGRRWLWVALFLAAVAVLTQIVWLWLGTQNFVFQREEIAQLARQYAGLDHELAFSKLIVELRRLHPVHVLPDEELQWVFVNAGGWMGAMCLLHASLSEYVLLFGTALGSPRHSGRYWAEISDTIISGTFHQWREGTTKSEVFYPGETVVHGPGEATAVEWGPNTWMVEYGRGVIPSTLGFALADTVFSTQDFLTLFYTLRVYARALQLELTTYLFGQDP
Experiment [3] is described as follows: Displacement of [3H]DTG from sigma2 receptor in rat liver membrane. The experiment is classed as cell membranes. The method in brief: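 Rat liver membrane homogenate (~300 μg protein) incubated 2 h at room temperature with ~5 nM [3H]DTG plus 1 μM (+)-pentazocine to mask σ1 sites. Haloperidol 10 μM defines nonspecific binding. Filtered and counted.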
Experiment [4] is described as follows: Selectivity ratio of Ki for human vesicular acetylcholine transporter to Ki for sigma1 receptor in guinea pig brain membrane. The experiment is classed as cell membranes.

In experiment [1], `O[C@@H]1Cc2cccc(OCCCF)c2C[C@H]1N1CCC(c2ccccc2)CC1` returned a Ki of 0.77 nM.
For `O[C@@H]1CC[C@H](OCc2ccc(F)cc2)C[C@H]1N1CCC(c2ccccc2)CC1`, the Ki came out at 30.6 nM in experiment [2], 10.7 nM in experiment [1] and 18.5 nM in experiment [3].
Regarding `O[C@@H]1CCN(Cc2ccc(F)cc2)C[C@H]1N1CCC(c2ccccc2)CC1`, the inhibition constant (Ki) in experiment [2] was 21.6 nM; in experiment [1], 0.22 nM; in experiment [3], 35.9 nM. Moreover, the Ratio Ki in experiment [4] turned out to be 98.
Turning to `O=C(c1ccc([N+](=O)[O-])cc1)C1CCN([C@@H]2Cc3ccccc3C[C@H]2O)CC1` (racemic), in experiment [1], the affinity corresponds to a Ki of 0.48 nM.
